PAX8 reporter: lowers PAX8-driven luciferase in RMG-I cells. 1.2% of 360,000 active. inhibition, % at 12.6 µM. RMG-I TPO-luciferase reporter, SteadyGlo, 24 h. AID 652154;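 active means mean replicate inhibition at least 60% with every replicate also reaching 60%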;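 further: luciferase light reporting Pax8 driven TPO promoter activity; plate controls were median of neutral control wells for no effect and mitoxantrone controls for full effect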
EWS-Fli block: inhibitors of EWS/Fli oncoprotein transcriptional activity | A673 NR0B1-luciferase reporter, viability-normalised | inhibition, % at 12.6 µM | 0.67% of 350,000 active | AID 651661;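 active means mean inhibition of at least 50% after viability correction, with every replicate also passing that limit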;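 further: firefly luciferase signal divided by Alamar Blue viability fluorescence both relative to DMSO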
HIV Env fusion: HIV envelope-mediated fusion inhibition; inhibition, % at 12.3 µM; AID 651610; 1.1% of 360,000 active; HeLa-JRFL Env/CEM21 cell fusion, luciferase;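 active means mean replicate inhibition score of at least 50 and every replicate individually at or above 50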;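 further: 0% = plate neutral controls and 100% = maraviroc near 300 nM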
PGC1a acetyl inh: lowers PGC1a acetylation signal in U2OS cells; inhibition, % at 15.6 µM; AID 651687; 0.17% of 350,000 active; AlphaScreen anti-acetyl-lysine; with virally co-expressed GCN5 acetyltransferase;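 active means every replicate shows inhibition of at least 40%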;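 further: 0% = neutral control wells and 100% = positive control wells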
FGF22 binding: FGF22 (human) thermal shift binding. AID 651658. recombinant FGF22 thermal shift, SYPRO orange fluorescence; percent of sucrose octasulfate shift, DMSO zero. 1.5% of 340,000 active. activity (Tm shift, normalised), % at 9.99 µM;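 active means mean Tm shift, scaled 0 neutral to 100 positive control, at about 1.3% or above, every replicate too, limit read from the data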
Target sequence (Q9HCT0 whole entry, looked up): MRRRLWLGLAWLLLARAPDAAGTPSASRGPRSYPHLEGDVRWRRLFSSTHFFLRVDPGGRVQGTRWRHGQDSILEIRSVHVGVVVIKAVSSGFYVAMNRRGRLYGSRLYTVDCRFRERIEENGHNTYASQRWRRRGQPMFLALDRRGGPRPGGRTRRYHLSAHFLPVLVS
FN deposit inh: fibronectin deposition inhibition; AH1F fibroblasts, Alexa488-fibronectin deposition fluorescence, overnight; inhibition, % at 12.6 µM; 0.086% of 350,000 active; AID 743247;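 active means mean inhibition across replicates of 30% or more, regardless of how many single replicates reach that level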;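 further: positive control wells lacked labelled fibronectin entirely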
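material = AH1F fibroblast monolayer depositing Alexa488-labelled fibronectin into matrix | amount = 10000 AH1F cells/well | buffer or medium = DMEM plus 2% serum, read in PBS | incubation = 1 h cell adhesion before compound, then overnight fibronectin incubation | detection = fluorescence at 485 nm excitation, 525 nm emission | evaluation = percent inhibition as loss of matrix-bound fibronectin fluorescence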
An asterisk follows results filed as active; . = no result shown; [ ] = remark or other dose. Rows were chosen to be rich in hits. Some 3.1% of all compounds tested hit in one or more screens of this group.

SMILES	PAX8 reporter	EWS-Fli block	HIV Env fusion	PGC1a acetyl inh	FGF22 binding	FN deposit inh
FC(F)(F)c1nc(-c2cccs2)ncc1-c1nnnn1-c1ccc(Cl)cc1	.	.	69.9*	.	.	.
O=[N+]([O-])c1ccc(Cl)c(C2Nc3cccc4cccc(c34)N2)c1	-4.9	.	57.6*	.	.	-7.1
Cc1ccc(S(=O)(=O)Nc2ccc3c(c2)CC(=O)N([C@H](C)CO)C[C@H](C)[C@H](CN(C)S(=O)(=O)c2ccccc2)O3)cc1	7.6	4.4	80.2*[16.7 µM]	-2.3	0.1	3.4
COc1ccc(C(CCNC(C)c2ccccc2)c2ccc(F)cc2)cc1 (centres undefined)	81.2*	.	35.2	-10.0	.	12.7
O=C(Nc1ncc2c(n1)-c1ccccc1CC2)C1CC1	-13.4	-11.4	-16.8	12.3	0.4	-5.1
CC1(C)C2CC=C(/C=N/NC(=O)c3ccccc3Br)C1C2 (centres undefined)	6.9	-5.4	14.3	.	43.4*	7.8
CCOC(=O)c1sc(-c2ccc(Br)cc2)cc1N	.	-117.4	.	-4.1	0.2	.
CC(C)C(=O)Nc1ccc2c(c1)C(=O)N(C)[C@H]1CC[C@H](CC(=O)Nc3ccccc3)O[C@H]1CO2	1.3	-3.9	-6.2[16.7 µM]	8.7	0.1	-12.1
O=C(O)CCNc1nc(C(F)(F)F)nc2ccccc12	-17.1	2.3	2.5	-3.5	0.3	-7.5
C[C@H](NC(=O)c1ccc(Cl)cc1)C(=O)NCCc1ccc(S(N)(=O)=O)cc1	10.7	3.0	5.9	19.1	43.7*	-4.1
COC(=O)C1=C(C)N(C)C(=S)NC1c1ccc(Cl)cc1 (centres undefined)	5.3	-2.0	19.6	.	44.2*	-4.2
COc1ccc(-c2csc(NC(=O)CSCc3c(C)noc3C)n2)cc1OC	12.7	3.3	-10.9	-3.7	-0.4	8.9
CC1CCc2nc3ccc(S(=O)(=O)N4CCC(C(=O)NCc5ccccc5Cl)CC4)cc3c(C(=O)O)c2C1 (centres undefined)	12.5	15.3	3.5	.	-0.1	-15.0
C[C@H]1CN([C@@H](C)CO)C(=O)c2cc(NC(=O)CCC(F)(F)F)ccc2O[C@@H]1CN(C)CC1CC1	-17.4	-0.2	7.5[16.7 µM]	.	-0.6	.
O=C(CCN1CCCCC1)NCC[C@H]1CC[C@H](NC(=O)C2CCCC2)[C@@H](CO)O1	-4.4	-6.2	3.5[16.7 µM]	3.2	-0.3	.
CS(=O)(=O)c1nc(-c2ccc(Br)cc2)cc(-c2ccccc2)c1C#N	.	.	-1.7	-1.2	.	-6.3
COc1cc(/C=N/NC(=O)c2ccccc2)ccc1O	6.3	-12.2	-5.4	.	42.3	-5.7
COc1cccc(/C=C(/C(=O)OCC(=O)NCC2CCCO2)c2ccccc2)c1 (centres undefined)	8.7	8.0	11.1	.	43.0*	-11.4
Oc1ccccc1/C=N/Nc1nc2ccccc2o1	-10.3	-50.8	-85.9	41.2*	-0.4	6.8
COc1cc(OC)c2c(=O)c(OC)c(-c3ccc(OC)c(OC)c3)oc2c1	.	.	.	4.6	.	.
C[C@H](CO)N1C[C@H](C)[C@H](CN(C)S(=O)(=O)c2ccccc2)Oc2ccc(NC(=O)Cc3cn(C)c4ccccc34)cc2CC1=O	10.1	0.2	94.2*[16.7 µM]	-5.9	-0.4	.
COc1ccc(S(=O)(=O)Nc2ccc3c(c2)CC(=O)N([C@@H](C)CO)C[C@H](C)[C@@H](CN(C)C(=O)NC(C)C)O3)cc1	.	-8.4	-10.3[16.7 µM]	13.4	-0.3	-0.1
O=C(C[C@H]1CC[C@H]2[C@@H](COC[C@H](O)CN2Cc2cccc(C(F)(F)F)c2)O1)NCc1ccc(Cl)cc1	69.8*	-5.7	-2.4[16.7 µM]	-7.1	-0.1	-18.8
COc1ccc([C@H]2CC=CC[C@@H](C)Oc3ccccc3C(=O)N(C)[C@H](C(C)C)C(=O)N2)c(OC)c1 (mixture of isomers)	.	.	.	.	.	-8.4
COc1cccc(S(=O)(=O)N2CCCCN3[C@H](CO)[C@H](c4ccc(C#CC(C)C)cc4)[C@@H]3C2)c1	71.2*	4.2	.	-7.3	0.2	.
CCCNC(=O)N(C)C[C@@H]1Oc2ncc(C3=CCCC3)cc2C(=O)N([C@@H](C)CO)C[C@@H]1C	-11.1	-10.5	0.1[16.7 µM]	-8.5	0.2	.
COc1ccc(/C=N/Nc2nncn2N)cc1Br	3.2	-0.5	-6.8	68.6*	-0.2	8.0
